Assay outcomes from PubChem.
A selection: hits, their analogues and other compounds. The true share with any hit is near 1.8%.
Cneo AK release = Cryptococcus neoformans lysis via adenylate kinase release. C. neoformans lysis, adenylate kinase release luminescence, 4 h; normalised: neutral wells 0, clomiphene wells 100. lysis activity, % at 15 µM. 360,000 compounds, 0.2% hits. AID 651654;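 active = mean lysis activity across replicates of at least 80%, whatever share of replicates individually reach that level; inactive = mean lysis activity below 80%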
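Assay system: Cryptococcus neoformans yeast cells / Dosing: single-point compound dose / Timing: 4 h at 37 °C static, read 1 h later / Measured by: luminescence of released adenylate kinase using an AK detection reagent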
Efflux pump inh = inhibitors of Candida antifungal efflux pumps expressed in yeast | 330,000 compounds, 0.44% hits | inhibition, % at 10 µM | S. cerevisiae Candida pump triplex, Nile Red efflux | AID 485275;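 active = plate passing quality check with inhibition over a set limit, or well fluorescence over plate mean plus 4 SD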;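 also: Nile Red retained in pooled yeast measured as flow cytometry median fluorescence; 0% = buffer negative control and 100% = Enniatin B positive control; higher means more Nile Red kept so more efflux inhibition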
Statin myotox sup = suppression of simvastatin myotoxicity. C2C12 myotubes + simvastatin, ATP luminescence, 48 h; scaled: DMSO 0, geranylgeraniol control 100. rescue of ATP level, % at 7.49 µM. 330,000 compounds, 0.78% hits;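 active = mean ATP rescue above about 67%, or every replicate alone reaching that limit, limit read from the data, passing the limit was not always enough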;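 also: myotubes were challenged with 10 µM simvastatin during compound exposure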
SUMO Mot1 rescue = SUMOylation pathway inhibition by Mot1-301 growth rescue | AID 2716 | S. cerevisiae Mot1-301 growth rescue, ATP luminescence, 38.5C; percent above DMSO median, 100 means doubled | growth rescue, % at 18.8 µM | 320,000 compounds, 1% hits;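 active = every valid replicate shows activation above 250% relative to neutral control wells; inactive = the rest, any valid replicate at or below 250%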;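 also: OY570 slx delta 5 strain wells were the positive control but not used for scaling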
* = called active by the depositor; nt = not tested or not shown; + = active, no number.

SMILES	Cneo AK release	Efflux pump inh	Statin myotox sup	SUMO Mot1 rescue
O=C(c1ccc2nc(Cc3cccc(Cl)c3)oc2c1)N1CCOCC1	-1.9	0.1	nt	5.3
O=C(CC(c1ccccc1)c1ccco1)N1CCOCC1 (stereo not given)	0.7	-0.1	128.4*	nt
COC(=O)c1ccc(NC(=O)CCNS(=O)(=O)c2cccc3nonc23)cc1	1.0	-0.1	-5.2	-4.2
CCCOc1ncnc2c1[nH]c1ccc(C)cc12	nt	-0.1	nt	6.9
O=C(/C=C/c1ccccc1Cl)c1cccnc1	-0.8	0.2	18.8	274.7*
Cc1cc(C)c2c(c1)/C(=N/NS(=O)(=O)c1ccccc1)CCC2	1.5	-0.1	135.9*	7.2
CC(C)(C)C1CCc2c(sc(NC(=O)C3CCCO3)c2C(N)=O)C1 (stereo not given)	-0.6	-0.3	95.8*	-14.0
N#Cc1nc(COc2ccc(Cl)cc2Cl)oc1N1CCN(c2ccccc2)CC1	0.9	0.0	-8.2	-11.2
O=C(O)c1cc(S(=O)(=O)N2CCCCC2)sc1Cl	nt	0.2	nt	219.2
O=c1[nH]c(Nc2ccccc2Cl)cc2ccccc12	-1.8	0.2	136.3*	176.8
O=C(Nc1ccc(S(=O)(=O)Nc2nccc(C3Cc4ccccc4C(=O)O3)n2)cc1)c1ccccc1 (stereo not given)	2.5	0.0	-3.6	nt
Cn1nc(C(=O)NCC(=O)Nc2ccc(F)c(F)c2F)c2ccccc2c1=O	-1.6	0.0	-5.3	-9.1
C[C@H]1CN([C@@H](C)CO)C(=O)c2cccc(NS(C)(=O)=O)c2O[C@H]1CN(C)C(=O)Nc1ccc2c(c1)OCO2	113.7*	nt	nt	nt
C[C@H](CO)N1C[C@H](C)[C@H](CN(C)C(=O)Nc2ccc3c(c2)OCO3)Oc2ncc(C#Cc3ccccc3)cc2C1=O	6.3	nt	44.2	nt
COCCNC(=O)C[C@@H]1C[C@@H]2c3cc(NC(=O)C4CCOCC4)ccc3O[C@@H]2[C@@H](CO)O1	98.0*	nt	-0.3	nt
S=C(NN=C(C1CC1)C1CC1)Nc1ccccc1	0.8	0.0	142.5*	nt
O=C(c1ccco1)N1N=C(c2ccc3nccnc3c2)CC1c1ccccc1 (stereo not given)	nt	0.1	nt	541.2*
CO[C@@H]1CN(C)C(=O)c2cc(NS(=O)(=O)c3ccc(C)cc3)ccc2OC[C@@H](C)N(C)C[C@@H]1C	139.0*	nt	-7.0	nt
C[C@@H]1CN([C@@H](C)CO)C(=O)c2cccc(NS(C)(=O)=O)c2O[C@@H]1CN(C)C(=O)Nc1ccc2c(c1)OCO2	88.0*	nt	nt	nt
C[C@H](CO)N1C[C@H](C)[C@@H](CN(C)C(=O)Nc2cccc3ccccc23)Oc2c(NC(=O)c3ccc(-c4nccs4)cc3)cccc2C1=O	-6.8	nt	40.1	nt
O=C(COc1ccccc1)Nc1nn[nH]n1	-2.8	0.1	112.2*	8.0
N#C/C(=C\c1ccc(OCc2ccccc2)cc1)C(=O)Nc1ccc(C(=O)O)cc1	nt	0.1	nt	105.3
Cc1ccc(OCc2nnc(SCC(=O)c3ccccc3)n2Cc2ccco2)cc1	0.4	0.1	76.9*	-11.0
CCCCn1c(N)c(N(CCOC)C(=O)CN(C)S(=O)(=O)c2ccc(Cl)cc2)c(=O)[nH]c1=O	-0.3	-0.1	nt	-3.0
C#CCSc1nsc(SCC#C)c1C#N	-1.1	0.2	57.0	-5.3
SMILES	Cneo AK release	Efflux pump inh	Statin myotox sup	SUMO Mot1 rescue
C=C1CCN([C@H](C(=O)OCc2ccc(C)cc2)C(C)C)S(=O)(=O)c2ccccc21	2.3	0.0	1.3	-4.8
C[C@H](CO)N1C[C@H](C)[C@H](CN(C)C(=O)Nc2ccccc2)Oc2ncc(-c3cc4ccccc4o3)cc2C1=O	2.3	nt	91.7*	nt
O=C(NCCS(=O)(=O)N1CCN(c2ccccc2)CC1)C1CC(=O)N(c2ccccc2)C1 (stereo not given)	-2.3	0.0	12.5	-14.6
CCOC(=O)NC(=O)/C(N=Nc1ccc(C(F)(F)F)cc1)=C(\C)O	0.5	0.0	98.8*	501.9
CCc1ccc(CN(C)C(C)C(=O)NCc2ccccc2)cc1 (stereo not given)	-4.9	0.0	19.9	-13.0
COc1cccc(CNC(=O)C2CCCN(S(=O)(=O)c3c(C)n[nH]c3C)C2)c1 (stereo not given)	-0.1	-0.1	74.7*	415.9
CN1C(=O)c2cccc3c(S(=O)(=O)Nc4ccccn4)ccc1c23	nt	0.0	nt	280.1*
O=C(c1cccc(Br)c1)N1CCN(S(=O)(=O)N2CCOCC2)CC1	nt	0.3	-6.3	333.0*
COc1cc2c(cc1OC)C(c1ccsc1)CC(=O)N2 (stereo not given)	-0.7	0.0	-2.5	739.2
CCn1c(C)c(Br)c(=O)c(C(=O)OC)c1-c1ccc(Cl)cc1	0.3	0.1	0.8	4.6
CC(C)NC(=O)Nc1ccc2c(c1)CC(=O)N([C@@H](C)CO)C[C@@H](C)[C@H](CN(C)C(=O)Nc1cccc3ccccc13)O2	-4.5	nt	13.0	nt
C[C@@H]1CCCCO[C@@H](CN(C)C(=O)c2ccccc2)[C@H](C)CN([C@@H](C)CO)C(=O)c2cc(NS(=O)(=O)c3cccs3)ccc2O1	-0.5	nt	90.4*	nt
Cc1ccc(C)c(S(=O)(=O)N2CCC(c3nc4c(nnn4Cc4ccc5c(c4)OCCO5)c(=O)[nH]3)CC2)c1	1.4	0.1	77.1*	15.7
